Assay outcomes: PubChem BioAssay, several laboratories
Only some compounds are listed: those with a hit (about 3.8% of all), similar ones and a draw of the others.
B2AR ag: agonists of human beta-2 adrenergic receptor inducing internalization | P07550 | 340,000 compounds, 0.43% hits | Am2.2-beta2AR cells, FAP receptor internalization, flow cytometry | response, % (concentration not given with the values);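 active = response above a set limit, near 3 SD of response in nonfluorescent compounds, cut at about 42% in these data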
Target sequence (P07550 whole entry, looked up): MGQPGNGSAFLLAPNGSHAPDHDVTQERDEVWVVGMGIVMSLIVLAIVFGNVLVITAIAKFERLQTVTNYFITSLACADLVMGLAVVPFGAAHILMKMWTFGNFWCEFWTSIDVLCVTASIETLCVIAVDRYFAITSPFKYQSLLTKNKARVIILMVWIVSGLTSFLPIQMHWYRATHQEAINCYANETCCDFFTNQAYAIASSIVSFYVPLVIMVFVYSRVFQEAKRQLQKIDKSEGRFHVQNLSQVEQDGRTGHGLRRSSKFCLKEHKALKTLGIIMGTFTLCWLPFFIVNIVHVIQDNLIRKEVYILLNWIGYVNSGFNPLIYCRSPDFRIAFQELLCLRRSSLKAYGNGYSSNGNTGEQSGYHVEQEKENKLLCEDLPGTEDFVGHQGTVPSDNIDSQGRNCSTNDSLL
V-ATPase pH: alters yeast V-ATPase proton transport; S. cerevisiae, pHLuorin cytosolic pH fluorescence; response, % at 10 µM; 350,000 compounds, 0.37% hits; in the data active = response mostly above about 7.3%, no sharp cut-off; inactive = mostly below about 5.4%; note: actives read high
Exocytosis inh: lytic granule exocytosis inhibition; TALL-104 LAMP-1 surface exposure, flow cytometry; cells stimulated with thapsigargin and PMA; inhibition, % at 10 µM; 360,000 compounds, 0.66% hits; AID 651702;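 active = inhibition above about 55%, limit read from the data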
rCAG RNA binder: binds r(CAG) RNA repeats; 370,000 compounds, 1.3% hits; inhibition, % at 3 µM; AID 651821; r(CAG) RNA repeat, TO-PRO-1 dye displacement fluorescence;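 active = inhibition above the plate cutoff, the mean of all test compounds on that plate plus 3 SD, cut at about 35% in these data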;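 note: 0% = DMSO alone and 100% = 100 µM mitoxantrone as full dye displacement; higher means more dye released from RNA so lower well fluorescence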
MPTP inh: permeability transition pore inhibition; isolated mouse mitochondria, Ca2+ swelling absorbance, 30 min; inhibition, % at 10 µM; 360,000 compounds, 1.4% hits; AID 602449;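 active = inhibition of 50% or more, scaled per plate between neutral and stimulator controls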;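 note: 0% = DMSO wells given calcium and 100% = 1 mM EGTA wells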
T cell modulator: T cell immune modulation candidate | 2C CD8+ T cell-vesicle binding, flow cytometry; active compounds read low | response (vesicle binding), % at 7 µM | 330,000 compounds, 0.068% hits | AID 2052;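 active = response, share of CD8 T cells binding vesicles, and their 90th percentile fluorescence all below set limits, cut at about 80% in these data, passing the limit was not always enough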;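 note: values below 100% mean blocked vesicle binding to the CD8+ T cells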
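Material: murine 2C transgenic CD8+ T lymphocytes / Also added: QL9-peptide-loaded Drosophila micro-vesicles bearing Ld, ICAM-1 and B7-1 / Schedule: binding step 1.5 h, 37 °C, antibody labelling 20 min, ice / Signal: flow cytometry, PE anti-B7-1 (FL2) versus Alexa647 anti-CD8 (FL8), PFA-fixed / Evaluation: percent CD8+ FL2 mean versus row control / Benchmarks: naked versus QL9-loaded vesicles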
Rh123 counter: Rhodamine 123 counter-screen of mitochondrial pore hits. isolated mitochondria, membrane potential, Rhodamine 123 fluorescence. AID 624504. shares compounds with MPTP inh. inhibition, % at 10 µM. 5,000 compounds, 78% hits; in the data active = inhibition above about 22%;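 note: 0% = DMSO vehicle and 100% = positive control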
MPTP abs DR: MPTP inhibition, dose response swelling confirmation; shares compounds with MPTP inh; isolated mitochondria swelling, absorbance; IC50, µM; 780 compounds, 58% hits; AID 651561; in the data active = IC50 below about 20 µM
MPTP counter DR: active in counter-screen for permeability transition pore inhibitors | shares compounds with MPTP inh | isolated mitochondria counterscreen, fluorescence read-out | IC50, µM | 780 compounds, 49% hits | AID 651564; in the data active = IC50 below about 80 µM
Starred values were filed as active, the others as inactive; ! = a repeat was not active.

How did CCc1cc(Cl)c(OC)c(C(=O)NC[C@@H]2CCCN2CC)c1O do in these assays?
B2AR ag: -7; V-ATPase pH: -4; Exocytosis inh: 6; rCAG RNA binder: -1; MPTP inh: 78*!; T cell modulator: 252; Rh123 counter: -6; MPTP abs DR: 9*; MPTP counter DR: >80

Results for COc1ccc(-c2csc(NC(=O)CSc3nc(SC)ns3)n2)cc1 ?
B2AR ag: 2; V-ATPase pH: -3; Exocytosis inh: 7; rCAG RNA binder: 16; MPTP inh: 65*; T cell modulator: 299; Rh123 counter: 74*

How did O=C(Nc1cccc(Cl)c1)Nc1ccc(Br)cc1F do in these assays?
B2AR ag: 3; V-ATPase pH: -4; Exocytosis inh: 12; rCAG RNA binder: 9; MPTP inh: 75*; T cell modulator: 504; Rh123 counter: 82*

How did O=S(=O)(c1cccc(NC(=S)N2CCN(c3ccc(F)cc3)CC2)c1)C(F)F do in these assays?
B2AR ag: 0; V-ATPase pH: 0; Exocytosis inh: -2; rCAG RNA binder: 7; MPTP inh: 67*; T cell modulator: 193; Rh123 counter: 61*

Results for O=C(Nc1ccc(Oc2ccccc2)cc1)c1csc([C@H]2C[C@H](O)[C@@H](CO)O2)n1 ?
Exocytosis inh: -8; rCAG RNA binder: 1; MPTP inh: 81*; Rh123 counter: 74*

What do the screens show for `Nc1c(C(=O)NCc2ccc3c(c2)OCO3)c2nc3ccccc3nc2n1CCCN1CCOCC1`?
B2AR ag: 3; V-ATPase pH: -16; Exocytosis inh: 12; rCAG RNA binder: 9; MPTP inh: 0; T cell modulator: 270

What do the screens show for `COc1cc(-c2nc(CCNC(=O)c3ccco3)cs2)cc(OC)c1OC`?
B2AR ag: 3; V-ATPase pH: -1; Exocytosis inh: -12; rCAG RNA binder: -6; MPTP inh: 0; T cell modulator: 83

How did O=S(=O)(Nc1cccc2ccccc12)c1ccccc1 do in these assays?
B2AR ag: -3; V-ATPase pH: -1; Exocytosis inh: -2; rCAG RNA binder: 0; MPTP inh: 2; T cell modulator: 351

How did CCOC(=O)c1cccc(NC(=O)/C=C/c2ccc([N+](=O)[O-])cc2)c1 do in these assays?
B2AR ag: 1; V-ATPase pH: 3; Exocytosis inh: 14; rCAG RNA binder: 7; MPTP inh: 92*; T cell modulator: 566; Rh123 counter: 78*

How did Cc1ccc(OCc2nnc(SCC(=O)c3ccc4ccccc4c3)n2-c2ccc(Cl)cc2)cc1 do in these assays?
rCAG RNA binder: 7

Results for CCCC(C)NC(=O)Cc1ccc(Br)cc1 (configuration not stated) ?
B2AR ag: 7; V-ATPase pH: 0; Exocytosis inh: -2; rCAG RNA binder: -5; MPTP inh: 0; T cell modulator: 363

Results for O=S(=O)(Nc1nc2ccccc2nc1Nc1ccc2c(c1)OCO2)c1ccc(F)cc1 ?
B2AR ag: 12; V-ATPase pH: -3; Exocytosis inh: 0; rCAG RNA binder: 7; MPTP inh: 51*; T cell modulator: 327; Rh123 counter: 4; MPTP abs DR: 4.1*; MPTP counter DR: <2.5*

What do the screens show for `COc1ccc(-n2nc(C(=O)c3cccs3)cc(-c3nc4ccccc4[nH]3)c2=N)cc1`?
B2AR ag: 34; V-ATPase pH: -1; Exocytosis inh: 22; rCAG RNA binder: 7; MPTP inh: 78*; T cell modulator: 246; Rh123 counter: -4

What do the screens show for `C=CCn1c(COc2ccc(C)cc2)nnc1SCc1ccc([N+](=O)[O-])cc1`?
rCAG RNA binder: -1

Results for COc1ccc(C2=C/C(=C\c3cccc(OC(C)=O)c3)C(=O)O2)cc1 ?
B2AR ag: 11; V-ATPase pH: 3; Exocytosis inh: -2; rCAG RNA binder: 3; MPTP inh: 57*; T cell modulator: 269; Rh123 counter: 60*

Results for FC(F)Oc1ccc(NC(=S)NCCc2ccccn2)cc1 ?
B2AR ag: -4; V-ATPase pH: 1; Exocytosis inh: -2; rCAG RNA binder: -3; MPTP inh: 0; T cell modulator: 242

What do the screens show for `CC1=CC(C)(C)N=C(Nc2nc(C)c3cc(C)cc(C)c3n2)N1`?
B2AR ag: 26; V-ATPase pH: -2; Exocytosis inh: 3; rCAG RNA binder: 17; MPTP inh: 95*; T cell modulator: 299; Rh123 counter: 101*

Results for COC(=O)c1sc(SC)c(S(=O)(=O)C(C)C)c1N ?
B2AR ag: 0; V-ATPase pH: 2; Exocytosis inh: -1; rCAG RNA binder: -2; MPTP inh: 2; T cell modulator: 204

How did Cc1ccc2c(c1)C1C=CCC1C(C(=O)O)N2 (configuration not stated) do in these assays?
T cell modulator: 166

How did O=C(CSc1nc2ccccc2o1)Nc1nc2c(s1)CCCC2 do in these assays?
B2AR ag: -1; V-ATPase pH: -2; Exocytosis inh: 5; rCAG RNA binder: 3; MPTP inh: 84*; Rh123 counter: 64*

How did CCOC(=O)C1CCN(C(=O)Nc2cc(Cl)cc(Cl)c2)CC1 do in these assays?
B2AR ag: 8; V-ATPase pH: -1; Exocytosis inh: -1; rCAG RNA binder: -4; MPTP inh: 78*; T cell modulator: 496; Rh123 counter: 92*

How did CC(C)n1c(-c2ccc(C(C)(C)C)cc2)n[nH]c1=S do in these assays?
B2AR ag: 1; V-ATPase pH: -1; Exocytosis inh: -3; rCAG RNA binder: -1; MPTP inh: 68*; T cell modulator: 312; Rh123 counter: 67*

How did O=C(O)C1CC=CCC1C(=O)N1CCN(c2nc(-c3ccccc3)c3ccccc3n2)CC1 (configuration not stated) do in these assays?
B2AR ag: -7; V-ATPase pH: -2; Exocytosis inh: 1; rCAG RNA binder: 6; MPTP inh: 83*; T cell modulator: 226; Rh123 counter: -11; MPTP abs DR: 10*; MPTP counter DR: >80

Results for Cc1cccc(-n2nc(C(=O)c3ccco3)cc(-c3nc4ccccc4[nH]3)c2=N)c1 ?
B2AR ag: 29; V-ATPase pH: 5; Exocytosis inh: 3; rCAG RNA binder: 12; MPTP inh: 48; T cell modulator: 984

What do the screens show for `COC(=O)[C@]12C[C@H](CC(=O)NCc3ccc(C)o3)C(=O)N(Cc3cccc4ccccc34)C1=C[C@H](C(C)(C)C)O[C@@H]2C`?
rCAG RNA binder: 5
